Measured values reported in ChEMBL document CHEMBL1133167, “Synthesis and opioid receptor affinity of morphinan and benzomorphan derivatives: mixed kappa agonists and mu agonists/antagonists as potential pharmacotherapeutics for cocaine dependence” (J Med Chem, 2000).
Counter-ions that a name gives are not always drawn.

Legend:
Cavia porcellus = species: Cavia porcellus; assay: Selectivity kappa/delta
[1] = biological target: Opioid receptor (mu and kappa) (Cavia porcellus) (UniProt P41144+P97266); assay: Selectivity kappa/mu; assay type: protein assay
Mu-type opioid receptor = Mu-type opioid receptor (Cavia porcellus, UniProt P97266); assay: Binding affinity towards Opioid receptor mu 1 by displacing the radioligand [3H]DAMGO from guinea pig brain membrane
Summary of the method: (§1)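 Guinea pig brain membranes (homogenised, preincubated 37 °C 30 min, washed), 500 µg protein, with 12 concentrations of compound in 50 mM Tris-HCl pH 7.5 at 25 °C for 60 min. Nonspecific binding defined with 1 µM naloxone. Glass-fibre filtration, with PEI-soaked filters for kappa. IC50 by log-probit fit; three experiments in triplicate, mean ± SEM.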

[2] = biological target: Kappa-type opioid receptor (Cavia porcellus, UniProt P41144); assay: Binding affinity towards Opioid receptor kappa 1 by displacing the radioligand [3H]U-69593 from guinea pig brain membrane; summary of the method: as §1
[3] = Binding affinity towards Opioid receptor delta 1 by displacing the radioligand [3H]naltrindole from guinea pig brain membrane

Chain of Mu-type opioid receptor (P97266 whole entry): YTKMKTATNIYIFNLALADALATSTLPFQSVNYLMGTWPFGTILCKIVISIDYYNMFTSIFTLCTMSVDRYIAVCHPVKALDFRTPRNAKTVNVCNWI
Chain of Opioid receptor (mu and kappa) (Cavia porcellus) (P41144 whole entry, looked up): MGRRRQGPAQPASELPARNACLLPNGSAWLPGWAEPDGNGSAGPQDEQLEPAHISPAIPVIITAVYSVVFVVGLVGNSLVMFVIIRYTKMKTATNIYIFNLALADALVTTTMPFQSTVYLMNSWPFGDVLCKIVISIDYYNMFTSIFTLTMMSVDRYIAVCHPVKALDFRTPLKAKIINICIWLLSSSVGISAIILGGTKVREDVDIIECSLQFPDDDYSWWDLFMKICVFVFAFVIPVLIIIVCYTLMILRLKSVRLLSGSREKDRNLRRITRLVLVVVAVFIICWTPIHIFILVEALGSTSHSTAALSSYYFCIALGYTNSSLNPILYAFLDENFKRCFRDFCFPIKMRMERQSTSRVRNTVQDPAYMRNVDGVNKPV
Chain of Opioid receptor (mu and kappa) (Cavia porcellus) (P97266 whole entry, looked up): as the sequence (P97266 whole entry) above
Chain of Kappa-type opioid receptor (P41144 whole entry): as the sequence (P41144 whole entry, looked up) above

| SMILES | Selectivity (Cavia porcellus) | Selectivity [1] | Ki (Mu-type opioid receptor) | Ki [2] | Ki [3] |
| --- | --- | --- | --- | --- | --- |
| Oc1ccc2c(c1)[C@@]13CCCCC1[C@@H](C2)N(C[C@@H]1CCCO1)CC3 (some centres not stated) | 2 | 0.066 | 0.01 nM | 0.15 nM | – |
| C[C@H]1C2C(=O)c3ccc(O)cc3[C@@]1(C)CCN2CC1CCCO1 (some centres not stated) | – | – | – | 720 nM | – |
| O=C1c2ccc(O)cc2C23CCCCC2C1N(CC1CC1)CC3 (single isomer, unassigned; (-)) | 6 | 1 | 240 nM | 24 nM | – |
| O=C1c2ccc(O)cc2C23CCCCC2C1N(CC1CCCO1)CC3 (single isomer, unassigned; (-)) | 6 | 2 | 0.38 nM | 0.18 nM | – |
| Oc1ccc2c(c1)[C@@]13CCCC[C@H]1[C@@H](C2)N(CC1CCC1)CC3 [BUTORPHAN] | – | – | – | 0.073 nM | – |
| C[C@H]1[C@H]2Cc3ccc(O)cc3[C@]1(C)CCN2CC1CC1 [CYCLAZOCINE] | – | – | – | 0.052 nM | – |
| Oc1ccc2c(c1)[C@@]13CCCC[C@H]1[C@@H](C2)N(CC1CC1)CC3 [CYCLORPHAN] | – | – | – | 0.053 nM | – |
| CC[C@@]12CCN(CC3CC3)C(C(=O)c3ccc(O)cc31)[C@@H]2C [ETHYLKETOCYCLAZOCINE] | – | – | 0.78 nM | – | 3.4 nM |
| CN1CC[C@]23CCCC[C@H]2[C@H]1Cc1ccc(O)cc13 [LEVORPHANOL HYDROCHLORIDE] | […] | […] | […] | 2.3 nM | – |
